Assay outcomes: PubChem BioAssay, several laboratories
This is a sample that favours compounds with a hit; in the whole collection about 5.5% have one here.
HSV replic up: HSV replication enhancement; HSV replication augmentation in cells, fold increase; maximum fold increase; 220,000 tested, 0.005% active; AID 1956; in the data active = maximum fold increase above about 1.5; inconclusive = no clear call, values can overlap the other calls; tested in PC3 cells
STAT1 inh-1: STAT1 signaling inhibition; 200,000 tested, 0.35% active; NIH 3T3 STAT1-luciferase reporter, IFN-gamma, luminescence; inhibition, % at 5.5 µM; AID 920;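 active = inhibition above a set limit, the mean inhibition across all tested compounds plus 3 SD, cut at about 34% in these data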
STAT3 act-1: STAT3 signaling activation; AID 871; activation (% of control), % at 5.6 µM; U3A cells, IL-6 STAT3-luciferase reporter, luminescence; 100% = signal with IL-6 EC80 alone; 190,000 tested, 0.91% active;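 active = activation above the screen-wide mean of compound activation plus 3 SD, cut at about 130% in these data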
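System – human U3A cells carrying STAT3-luciferase construct · Probe or stimulus – Interleukin-6, 33 ng/mL · Schedule – compound 1 h, then IL-6 6 h at 37 °C · Signal – luminescence from STAT3-driven luciferase reporter · Evaluation – percent of IL-6-only median luminescence · Benchmarks – IL-6-only high control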
STAT3 blocker: STAT3 signaling inhibition. 190,000 tested, 0.89% active. inhibition, % at 5.5 µM. AID 862. U3A cells, IL-6 STAT3-luciferase reporter, luminescence; host cell line lacks STAT1;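 active = inhibition above the mean inhibition across all screened compounds plus 3 SD, cut at about 44% in these data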
KCC2 mod: modulators of human KCC2 chloride dependent transport | Q9H2X9 | KCC2 cells, thallium flux FluoZin-2 fluorescence | B-score of Tl+ flux slope (higher = more flux/activation; lower = inhibition) at 10 µM | 190,000 tested, 2.2% active | AID 1456;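 active = thallium flux slope and its plate-corrected score both differing from the plate sample mean at a set confidence after two filtering rounds, in either direction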;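 also: slope of fluorescence scaled to starting intensity during 10 to 20 s after thallium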
STAT1 act-1: STAT1 signaling activation; activation (% of control), % at 5.5 µM; AID 932; 200,000 tested, 2.6% active; NIH 3T3 STAT1-luciferase reporter, IFN-gamma, luminescence; 100% = IFN-gamma alone, no compound;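 active = activation above the screen-wide mean activation plus 3 SD, cut at about 130% in these data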
STAT3 act-2: STAT3 activation, confirmation assay; shares compounds with STAT3 act-1; U3A STAT3-luciferase reporter, IL-6 potentiation, luminescence; U3A cells lack STAT1; 100 means same as IL-6 alone; potentiation (% of control), % at 5.7 µM; 1,200 tested, 64% active; AID 1267;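 active = percent activation of the STAT3 luciferase reporter above a set limit taken from the earlier primary screen, cut at about 130% in these data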
NFkB act 2: NF-kappaB activation in STAT3 activator counter-screen; shares compounds with STAT3 act-1; human cells, NF-kappaB reporter activation; activation (% of control), % at 5.7 µM; 1,200 tested, 11% active; AID 1309; in the data active = activation above about 120%;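 also: reporter induced by TNF-alpha stimulation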
STAT1 act-2: counter-screen for STAT3 activators: STAT1 activation | shares compounds with STAT3 act-1 | NIH 3T3 STAT1-luciferase reporter, IFN-gamma, luminescence | activation (% of control), % at 5.7 µM | 1,200 tested, 13% active | AID 1318;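 active = activation above the solvent-only control well mean plus 3 SD, set per screening run, cut at about 120% in these data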
STAT1 inh-2: STAT1 inhibition, confirmation assay; shares compounds with STAT1 inh-1; NIH 3T3 STAT1-luciferase reporter, IFN-gamma, luminescence; 200 tested, 55% active; inhibition, % at 5.5 µM; AID 1263;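 active = triplicate mean inhibition exceeding the hit cutoff computed for the primary STAT1 screen, cut at about 35% in these data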
NFkB inh STAT1ct: counter-screen for STAT1 inhibitors: NF-kappaB inhibition; shares compounds with STAT1 inh-1; HEK293T NF-kB luciferase reporter, TNF-alpha induced, luminescence; inhibition, % at 5.7 µM; 200 tested, 30% active;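 active = inhibition above the mean of solvent-only control wells plus 3 SD of those wells, cut at about 15% in these data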
STAT3 inh STAT1c: STAT3 inhibition in STAT1 inhibitor counter-screen; shares compounds with STAT1 inh-1; inhibition, % at 5.7 µM; AID 1310; 200 tested, 20% active; U3A cells, IL-6 STAT3 luciferase reporter, luminescence; cells lacking STAT1;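 active = inhibition above the mean of solvent-only control wells plus 3 SD, set per campaign, cut at about 25% in these data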
STAT1 act conf: STAT1 activation, confirmation assay; shares compounds with STAT1 act-1; NIH 3T3 STAT1-luciferase reporter, IFN-gamma potentiation, luminescence; 100% = IFN-gamma EC80 alone, no compound; activation (% of control), % at 5.7 µM; 1,200 tested, 97% active; AID 1262;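 active = activation above a set limit carried over from the earlier primary STAT1 screen, cut at about 140% in these data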
NFkB act: activates NF-kappaB, counter-screen to STAT1 activators. shares compounds with STAT1 act-1. HEK293T NF-kB luciferase reporter, TNF-alpha stimulated, luminescence; 100% = TNF-alpha with vehicle only. activation (% of control), % at 5.7 µM. 1,200 tested, 43% active;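 active = activation above the mean of solvent-only control wells plus 3 SD, set per campaign, cut at about 130% in these data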;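 also: TNF-alpha given at a submaximal dose yielding about 80% of full reporter signal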
STAT3 act STAT1c: activates human STAT3, counter-screen to STAT1 activators; activation (% of control), % at 5.7 µM; shares compounds with STAT1 act-1; 1,200 tested, 46% active; U3A cells STAT3-luciferase reporter, IL-6, luminescence; cells lack STAT1; 100 = IL-6 alone, no compound effect;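 active = activation above the solvent-only control well mean plus 3 SD, set per plate batch, cut at about 110% in these data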;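 also: higher means more STAT3 reporter activation so hits are non-selective activators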
A number is an active result; – = inactive; ? = inconclusive; · = no result given.

SMILES | HSV replic up | STAT1 inh-1 | STAT3 act-1 | STAT3 blocker | KCC2 mod | STAT1 act-1 | STAT3 act-2 | NFkB act 2 | STAT1 act-2 | others
CC(=Nc1c(C)n(C)n(-c2ccccc2)c1=O)c1c(O)n(Cc2ccccc2)c(=O)[nH]c1=O | – | – | 156 | – | – | – | – | – | –
CCc1ccc(-c2nn(Cc3ccccc3)cc2C=O)cc1 | – | – | – | – | – | 170 | · | · | · | STAT1 act conf=158;NFkB act=–;STAT3 act STAT1c=121
O=C1C2CCN(CC2)C12CC2c1ccc(C(F)(F)F)cc1 (stereo unspecified) | – | · | · | · | – | · | · | · | ·
CC(=O)Cc1c[nH]c2ccccc12 | – | · | · | · | – | · | · | · | ·
CCN(c1ccc(C(O)(C(=O)OC)C(F)(F)F)cc1)S(=O)(=O)c1ccc(C)cc1 (stereo unspecified) | – | – | – | – | – | – | · | · | ·
CCOC(=O)C(O)(c1ccc(N(CC)C(=O)COc2ccccc2)cc1)C(F)(F)F (stereo unspecified) | – | – | – | – | – | – | · | · | ·
O=C1NC(=O)C(CCc2ccncc2)(c2ccccc2)C(=O)N1 | – | – | – | – | – | – | · | · | ·
CCCC/C(=N\O)c1c[nH]c2ccccc12 | – | – | 141 | – | – | – | 155 | – | –
COc1ccc2c(c1)CC1(CN2C)C(=O)NC(=O)N(c2ccc(F)cc2)C1=O (stereo unspecified) | ? | – | 150 | – | · | – | 134 | – | –
CSc1ccc(C(=O)C2CCCN(Cc3cc4ccccc4[nH]3)C2)cc1 (stereo unspecified) | – | – | 141 | – | – | – | 149 | – | –
Cc1ccsc1C(=O)C1CCCN(Cc2cc(C(C)C)n[nH]2)C1 (stereo unspecified) | – | – | – | – | · | – | · | · | ·
COc1ccc2c(c1)CC1(CN2C)C(=O)NC(=O)N(c2ccc(C)cc2)C1=O (stereo unspecified) | · | – | – | – | – | – | · | · | ·
CN1C(=O)/C(=C/c2ccc(N3CCCCCC3)o2)C(=O)NC1=S | ? | – | – | – | – | 166 | · | · | · | STAT1 act conf=213;NFkB act=148;STAT3 act STAT1c=126
Cc1ccc(-c2nc(N(C)C3CCN(C)CC3)c3ccccc3n2)cc1 | – | – | 172 | – | – | – | 155 | – | –
Cc1ccc(OCCn2cccc2/C=C2/C(=O)NC(=O)N(Cc3ccco3)C2=O)cc1 | – | · | · | · | – | · | · | · | ·
C=CCN(CC=C)Cc1c[nH]c2ccccc12 | – | – | 147 | – | – | – | 134 | – | –
Cn1c(=O)c2c(nc(N/N=C/c3c(O)n(C4CCCCC4)c(=S)[nH]c3=O)n2C)n(C)c1=O | – | · | · | · | – | · | · | · | ·
Cc1nn(Cc2ccccc2)c(C)c1C(=O)OCC(=O)Nc1ccccc1SCC#N | – | – | 138 | – | – | – | – | – | –
O=C(Nc1ccc(OC(=O)N2CCCCC2)cc1)N1CCOCC1 | – | 36 | – | – | – | – | · | · | · | STAT1 inh-2=–;NFkB inh STAT1ct=–;STAT3 inh STAT1c=–
CC(=O)Nc1ccccc1C(=O)OCc1cccc(F)c1 | – | – | – | – | – | 184 | · | · | · | STAT1 act conf=182;NFkB act=–;STAT3 act STAT1c=–
O=C(Nc1ccc(OC(=O)N2CCCC2)cc1)N1CCOCC1 | – | – | – | – | – | – | · | · | ·
CCCCn1c(=O)c(C(=O)Nc2ccccc2)c(O)c2ccccc21 | – | – | 154 | – | – | – | 161 | – | –
CCCCN1C(=O)NC(=O)C2(Cc3c(nc4ccccn4c3=O)N3CCc4ccccc4C32)C1=O (stereo unspecified) | – | – | 142 | – | – | – | 143 | – | –
O=C(O)c1cn(Cc2ccccc2)nc1-c1ccccc1 | – | – | – | – | – | – | · | · | ·
CCCCn1c(=O)c(C(=O)Nc2ccccc2S(N)(=O)=O)c(O)c2ccccc21 | – | – | – | – | – | – | · | · | ·
SMILES | HSV replic up | STAT1 inh-1 | STAT3 act-1 | STAT3 blocker | KCC2 mod | STAT1 act-1 | STAT3 act-2 | NFkB act 2 | STAT1 act-2 | others
c1ccc2c(CCNC3CCCCC3)c[nH]c2c1 | – | – | – | – | · | – | · | · | ·
c1ccc2[nH]c(CCNC3CCCCC3)nc2c1 | – | – | 137 | – | – | – | – | – | –
CC1(C)CC(=O)C(C=NCCN2CCN(C(=O)Cc3ccc(F)cc3)CC2)=C(O)C1 | – | 34 | – | – | – | – | · | · | · | STAT1 inh-2=–;NFkB inh STAT1ct=–;STAT3 inh STAT1c=–
CC(C)(CN)CC(=O)O | – | · | · | · | – | · | · | · | ·
O=C(O)CCC(=O)NCCC1=c2ccccc2=N/C1=C\c1c(O)n(Cc2ccc(F)cc2)c(=S)[nH]c1=O | – | · | · | · | – | · | · | · | ·
Cn1cccc1/C=C1\C(=O)NC(=O)N(Cc2ccco2)C1=O | ? | – | 146 | – | – | – | – | – | –
CCSP1(=S)N=C(N2CCOCC2)C(C#N)=C2CCCN21 (stereo unspecified) | – | – | – | – | – | – | · | · | ·
